Assay results as given in ChEMBL document CHEMBL3525994, “Lysosomal sequestration (trapping) of lipophilic amine (cationic amphiphilic) drugs in immortalized human hepatocytes (Fa2N-4 cells)” (Drug Metab Dispos, 2013).

Columns and labels:
[1] = Drug uptake in lysosomes of human Fa2N-4 cells assessed as inhibition of LysoTracker Red fluorescence after 30 mins; assay type: ADME, cell-based, Lysosome; conditions: Fa2N-4, 0.5 h
[2] = Drug uptake in lysosomes of human Fa2N-4 cells assessed as inhibition of LysoTracker Red fluorescence at 500 uM after 30 mins relative to control; assay type: cell-based, Lysosome; conditions: Fa2N-4 cells (lysosomes), probe LysoTracker Red
Outline: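 Fa2N-4 cells at 50,000/well on collagen, rinsed with PBS. Drug (methanol stock diluted in supplemented modified Chee's medium; final 1–500 μM) with LysoTracker Red 50 nM final, 30 min, 37°C, triplicate. Cells PBS-rinsed and solubilised in acetonitrile. Fluorescence read at ex 530/em 590 nm. Medium kept for LDH release.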

[3] = Drug uptake in lysosomes of human Fa2N-4 cells assessed as cellular partitioning at 1 uM preincubated with ammonium chloride followed by compound treatment measured after 5 mins by LC-MS analysis; assay type: ADME, cell-based, Lysosome; conditions: fa2n-4, 5 min
Outline: (§1)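 Inhibitor is ammonium chloride 50 mM or chloroquine 200 μM. Three orders of addition: added together with substrate; added 5 min before substrate and left in; or added 5 min before substrate, then cells washed before substrate. Stopped with ice-cold PBS, acetonitrile lysis with internal standard, LC-MS/MS.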

[4] = Drug uptake in lysosomes of human Fa2N-4 cells assessed as cellular partitioning at 1 uM co-incubated with chloroquine for 5 mins by LC-MS analysis; assay type: ADME, cell-based, Lysosome; conditions: fa2n-4, 5 min; outline: as §1
[5] = Drug uptake in lysosomes of human Fa2N-4 cells assessed as cellular partitioning at 1 uM after 5 mins by LC-MS analysis in presence of ammonium chloride; assay type: ADME, cell-based, Lysosome; conditions: fa2n-4, 5 min
Outline: (§2)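 Fa2N-4 cells, plated at 50,000/well on collagen in MFE with 10% newborn calf serum, switched to serum-free medium after attachment and used 36–48 h after plating. Substrate 1 μM in serum-free MFE, 37±1°C. Cells and substrate solution preincubated apart 5 min, then combined (± ammonium chloride 50 mM, nigericin 10 μM plus monensin 20 μM, or co-drug). Stopped with ice-cold PBS, washed, lysed in acetonitrile with internal standard, quantified by LC-MS/MS.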

[6] = Drug uptake in lysosomes of human Fa2N-4 cells assessed as cellular partitioning at 1 uM preincubated with ammonium chloride for 5 mins followed by media washout and compound treatment measured after 5 mins by LC-MS analysis; assay type: ADME, cell-based, Lysosome; conditions: fa2n-4, 5 min; outline: as §1
[7] = Drug uptake in lysosomes of human Fa2N-4 cells assessed as cellular partitioning at 1 uM after 5 mins by LC-MS analysis in presence of nigericin and monensin; assay type: ADME, cell-based, Lysosome; conditions: fa2n-4, 5 min; outline: as §2
[8] = Drug uptake in lysosomes of human Fa2N-4 cells assessed as cellular partitioning at 1 uM after 5 mins by LC-MS analysis in presence of atorvastatin; assay type: ADME, cell-based, Lysosome; conditions: fa2n-4, 5 min; outline: as §2
[9] = Drug uptake in lysosomes of human Fa2N-4 cells assessed as cellular partitioning at 1 uM after 5 mins by LC-MS analysis in presence of ammonium chloride, nigericin and monensin; assay type: ADME, cell-based, Lysosome; conditions: fa2n-4, 5 min; outline: as §2
[10] = Drug uptake in lysosomes of human Fa2N-4 cells assessed as cellular partitioning at 1 uM co-incubated with ammonium chloride for 5 mins by LC-MS analysis; assay type: ADME, cell-based, Lysosome; conditions: fa2n-4, 5 min; outline: as §2
[11] = Drug uptake in lysosomes of human Fa2N-4 cells assessed as cellular partitioning at 1 uM after 5 mins by LC-MS analysis in presence of chloroquine; assay type: ADME, cell-based, Lysosome; conditions: fa2n-4, 5 min; outline: as §1
[12] = Drug uptake in lysosomes of human Fa2N-4 cells assessed as cellular partitioning at 1 uM after 5 mins by LC-MS analysis in presence of rifampin; assay type: ADME, cell-based, Lysosome; conditions: fa2n-4, 5 min; outline: as §2
[13] = Drug uptake in lysosomes of human Fa2N-4 cells assessed as cellular partitioning at 1 uM preincubated with chloroquine for 5 mins followed by media washout and compound treatment measured after 5 mins by LC-MS analysis; assay type: ADME, cell-based, Lysosome; conditions: fa2n-4, 5 min; outline: as §1
[14] = Drug uptake in lysosomes of human Fa2N-4 cells assessed as cellular partitioning measured per 10^6 cells at 1 uM after 5 mins by LC-MS analysis; assay type: ADME, cell-based, Lysosome; conditions: fa2n-4, 5 min; outline: as §2
[15] = Drug uptake in lysosomes of human Fa2N-4 cells assessed as cellular partitioning at 1 uM after 5 mins by LC-MS analysis in presence of imipramine; assay type: ADME, cell-based, Lysosome; conditions: fa2n-4, 5 min; outline: as §2
[16] = Drug uptake in lysosomes of human Fa2N-4 cells assessed as cellular partitioning at 1 uM after 5 mins by LC-MS analysis in presence of dextromethorphan; assay type: ADME, cell-based, Lysosome; conditions: fa2n-4, 5 min; outline: as §2
[17] = Drug uptake in lysosomes of human Fa2N-4 cells assessed as cellular partitioning at 1 uM after 5 mins by LC-MS analysis in presence of diclofenac; assay type: ADME, cell-based, Lysosome; conditions: fa2n-4, 5 min; outline: as §2
[18] = Drug uptake in lysosomes of human Fa2N-4 cells assessed as cellular partitioning at 1 uM after 5 mins by LC-MS analysis in presence of astemizole; assay type: ADME, cell-based, Lysosome; conditions: fa2n-4, 5 min; outline: as §2
[19] = Drug uptake in lysosomes of human Fa2N-4 cells assessed as cellular partitioning at 1 uM preincubated with chloroquine followed by compound treatment measured after 5 mins by LC-MS analysis; assay type: ADME, cell-based, Lysosome; conditions: fa2n-4, 5 min; outline: as §1
[20] = Drug uptake in lysosomes of human Fa2N-4 cells assessed as cellular partitioning at 1 uM measured at 10 mins by LC-MS analysis in presence of ammonium chloride; assay type: ADME, cell-based, Lysosome; conditions: fa2n-4, 10 min; outline: as §2
[21] = Drug uptake in lysosomes of human Fa2N-4 cells assessed as cellular partitioning measured per 10^6 cells at 1 uM after 5 mins by LC-MS analysis in presence of ammonium chloride; assay type: ADME, cell-based, Lysosome; conditions: fa2n-4, 5 min; outline: as §2
[22] = Drug uptake in lysosomes of human Fa2N-4 cells assessed as cellular partitioning at 1 uM up to 10 mins by LC-MS analysis; assay type: ADME, cell-based, Lysosome; conditions: fa2n-4, 10 min; outline: as §2

Compound | IC50 [1] | further results
CCN(CC)Cc1cc(Nc2ccnc3cc(Cl)ccc23)ccc1O [AMODIAQUINE] | > 500 µM | inhibition at 0.5 h, 500 µM [2]: > 25%
CCN1CCC[C@H]1CNC(=O)c1c(O)c(Cl)cc(Cl)c1OC [RACLOPRIDE] | > 500 µM | –
CCN(CC)CCCC(C)Nc1ccnc2cc(Cl)ccc12 (stereo not given) [CHLOROQUINE] | 220 µM | –
CC(C)NCC(O)COc1cccc2ccccc12 (stereo not given) [PROPRANOLOL] | – | Drug uptake [3]: Not Active; Drug uptake [4]: Not Active; Drug uptake [5]: Not Active; Drug uptake [6]: Active; Drug uptake [7]: Not Active; Drug uptake [8]: Active; Drug uptake [9]: Not Active; Drug uptake [10]: Not Active; Drug uptake [11]: Not Active; Drug uptake [12]: Active; Drug uptake [13]: Not Active; Drug uptake [14]: 189 pmol; Drug uptake [15]: Not Active; Drug uptake [16]: Not Active; Drug uptake [17]: Active; Drug uptake [18]: Not Active; Drug uptake [19]: Not Active; Drug uptake [20]: Not Active; Drug uptake [21]: Not Active; Drug uptake [22]: Not Active
COc1ccc2c(c1)[C@]13CCCC[C@@H]1[C@H](C2)N(C)CC3 [DEXTROMETHORPHAN] | > 500 µM | inhibition at 0.5 h, 500 µM [2]: > 25%
CC(C)Cc1ccc(C(C)C(=O)O)cc1 (stereo not given) [IBUPROFEN] | > 500 µM | –
CNCCC(Oc1ccc(C(F)(F)F)cc1)c1ccccc1 (stereo not given) [FLUOXETINE] | 150 µM | –
CC(CCc1ccccc1)NCC(O)c1ccc(O)c(C(N)=O)c1 (stereo not given) [LABETALOL] | > 500 µM | inhibition at 0.5 h, 500 µM [2]: > 25%
CC(C(=O)O)c1cccc(C(=O)c2ccccc2)c1 (stereo not given) [KETOPROFEN] | > 500 µM | –
O=C(c1ccccc1)c1ccc2n1CCC2C(=O)O (stereo not given) [KETOROLAC] | > 500 µM | –
CC(C)n1c(/C=C/C(O)CC(O)CC(=O)O)c(-c2ccc(F)cc2)c2ccccc21 (stereo not given) [FLUVASTATIN] | > 500 µM | –
CN1C(C(=O)Nc2ccccn2)=C(O)c2sccc2S1(=O)=O [TENOXICAM] | > 500 µM | –
COc1ccc(CCN2CCC(Nc3nc4ccccc4n3Cc3ccc(F)cc3)CC2)cc1 [ASTEMIZOLE] | 110 µM | –
CC[C@H](C)C(=O)O[C@H]1C[C@H](O)C=C2C=C[C@H](C)[C@H](CC[C@@H](O)C[C@@H](O)CC(=O)O)[C@H]21 [PRAVASTATIN] | > 500 µM | –
CNCCCN1c2ccccc2CCc2ccccc21 [DESIPRAMINE] | 220 µM | –
OC(Cn1cncn1)(Cn1cncn1)c1ccc(F)cc1F [FLUCONAZOLE] | > 500 µM | –
CC(C)c1nc(N(C)S(C)(=O)=O)nc(-c2ccc(F)cc2)c1/C=C/[C@@H](O)C[C@@H](O)CC(=O)O [ROSUVASTATIN] | > 500 µM | –
C#Cc1cccc(Nc2ncnc3cc(OCCOC)c(OCCOC)cc23)c1 [ERLOTINIB] | > 500 µM | –
COC(=O)C1=C(C)NC(C)=C(C(=O)OC)C1c1ccccc1[N+](=O)[O-] [NIFEDIPINE] | > 500 µM | –
CN(C)CCCN1c2ccccc2CCc2ccccc21 [IMIPRAMINE] | 260 µM | –
CS(=O)(=O)CCNCc1ccc(-c2ccc3ncnc(Nc4ccc(OCc5cccc(F)c5)c(Cl)c4)c3c2)o1 [LAPATINIB] | 380 µM | –
CC(C)c1c(C(=O)Nc2ccccc2)c(-c2ccccc2)c(-c2ccc(F)cc2)n1CC[C@@H](O)C[C@@H](O)CC(=O)O [ATORVASTATIN] | > 500 µM | Drug uptake [14]: < 11 pmol; Drug uptake [21]: 34 pmol
CC(=O)Nc1ccc(O)cc1 [ACETAMINOPHEN] | > 500 µM | –
O=C(O)Cc1ccccc1Nc1c(Cl)cccc1Cl [DICLOFENAC] | > 500 µM | –
O=C(O)COCCN1CCN(C(c2ccccc2)c2ccc(Cl)cc2)CC1 (stereo not given) [CETIRIZINE] | > 500 µM | –
Fc1ccc([C@@H]2CCNC[C@H]2COc2ccc3c(c2)OCO3)cc1 [PAROXETINE] | 130 µM | –
